# Screening results from PubChem.
# The entries come from a sample that favours hits as a whole.
# NOD2-RIPK2 inh – NOD2-RIPK2 binding disruptors in cells, primary screen, fluorescence, CHO cells, BLA complementation. CCF4 ratio. inhibition, % at 4.98 µM. actives 0.38% (n = 360,000). AID 624267, 2012; in the data active = inhibition above about 21%;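 note: 0% = vehicle only and 100% = reference blocker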
# TLR4-MyD88 BLA – inhibitors of TLR4-MyD88 association in cells, primary screen, cell-based, HeLa CL3-4, BLA complementation, FRET ratio. AID 861, 2007. Toll-like receptor 4 (Homo sapiens) + Myeloid differentiation primary response protein …. actives 0.18% (n = 200,000). HeLa CL3-4 TLR4/MyD88 BLA complementation. inhibition, % at 8.4 µM; in the data active = inhibition above about 25%;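 note: 0% = vehicle and 100% = reference inhibitor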
# XBP1 UPR activ – activators of adaptive XBP1 UPR arm, primary screen, cell-based, CHO-XBP1 luciferase reporter, luminescence, uHTS. IRE1-XBP1 UPR activation; percent of tunicamycin response, DMSO as zero. activation, % at 20 µM. actives 0.33% (n = 330,000);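 active = versus positive control, 20 µM dose yields 30% or more activation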;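 note: 100% = tunicamycin at 10 µg/mL and 0% = DMSO only wells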
#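 Material: CHO cell line with stable XBP1 luciferase reporter; buffer or medium: F12 medium containing 10% fetal bovine serum; compound: single point, 20 µM final compound, 1% DMSO; incubation: 6 h treatment, 37 °C; measured by: glow luminescence from Steady-Glo reagent; evaluation: activation, % of tunicamycin; control set: tunicamycin high, DMSO low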
# UPR CHOP act – activators of apoptotic CHOP UPR arm, primary screen, cell-based, CHO-CHOP luciferase reporter, luminescence, uHTS. UPR activation; percent of tunicamycin response over DMSO baseline. activation, % at 10 µM. actives 0.34% (n = 330,000). AID 449763, 2010;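 active = at 10 µM dose, activation of 40% or more, normalized to positive control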;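 note: 100% = tunicamycin at 10 µg/mL and 0% = DMSO alone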
#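 assay system = CHO CHOP reporter cells | amount = 500 CHO-CHOP cells per well | buffer or medium = F12 with 10% FBS | incubation = 16-18 h cell attachment, then 6 h compound exposure, 37 °C | detection = luminescence read with Steady-Glo | read-out = percent activation relative to tunicamycin control | controls = tunicamycin high control, DMSO low control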
# CHOP inh – inhibitors of CHOP promoter induction, primary screen, cell-based, unfolded protein response, luciferase reporter; CHO-K1 CHOP-promoter luciferase, tunicamycin-induced, 15-18 h; inhibition, % at 10 µM; actives 3.8% (n = 220,000); AID 2732, 2010;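 active = compounds that reduced the stress-induced luciferase reporter signal by more than about 70% of percent inhibition, limit read from the data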;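 note: 0% = tunicamycin plus vehicle and 100% = wells without tunicamycin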
# TLR9-MyD88 inh – inhibitors of TLR9-MyD88 association in cells, primary screen, cell-based, CHO, BLA complementation, fluorescence; Toll-like receptor 9 (Homo sapiens) + Myeloid differentiation primary response protein …; actives 0.21% (n = 340,000); CCF4 FRET ratio; AID 504734, 2011; inhibition, % at 4.98 µM;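 active = inhibition above the mean over all tested compounds plus 3 SD, cut at about 21% in these data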;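 note: 0% = DMSO only wells and 100% = clavulanate BLA inhibitor control wells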
# NOD2-RIPK2 conf – NOD2-RIPK2 binding disruptors, retest, confirmation, fluorescence, CHO cells, BLA complementation, triplicate; shares compounds with NOD2-RIPK2 inh; CCF4 FRET; inhibition, % at 4.98 µM; actives 70% (n = 1,200); AID 624370, 2012;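 active = mean inhibition across replicates above a set limit taken from the earlier primary screen, cut at about 21% in these data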;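 note: 0% = DMSO-only wells and the high end = clavulanate BLA-blocked wells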
# NOD2 BLA counter – counter-screen for NOD2-RIPK2 interaction inhibitors: BLA reporter; actives 57% (n = 1,200); CHO BLA reporter, CCF4 FRET ratio, counterscreen; AID 624371; inhibition, % at 4.98 µM; shares compounds with NOD2-RIPK2 inh;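 active = mean inhibition above the low-control mean inhibition plus three low-control SD, cut at about 11% in these data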;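 note: 0% = DMSO only wells and 100% = clavulanate high control wells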
# The depositor's hits bear a star; nt = not tested or not shown; + = active, no number.
SMILES,NOD2-RIPK2 inh,TLR4-MyD88 BLA,XBP1 UPR activ,UPR CHOP act,CHOP inh,TLR9-MyD88 inh,NOD2-RIPK2 conf,NOD2 BLA counter
COCn1ccnc1C(O)(c1ccc(OC)cc1)c1ccc(OC)cc1,-2,-3,-2,0,3,2,nt,nt
Cc1cc(OCCn2cc(/C(N)=N/O)c3ccccc32)ccc1Cl,23*,-15,6,3,-8,4,11,8
O=C(COc1ccc(S(=O)(=O)N2CCOCC2)cc1Cl)NCC1CCCO1 (centres undefined),46*,nt,-2,-1,nt,-7,-2,-4
Cc1ccc(NC(=O)Cn2sc3nc(C)cc(C)c3c2=O)c(Cl)c1,21*,nt,-4,2,-4,9,10,1
O=c1ccsn1Cc1ccccc1,27*,7,-1,5,36,2,-4,1
Cc1ccc(/C(C#N)=C\c2ccc(N3CCOCC3)o2)cc1,42*,12,1,6,-54,15,32*,27*
COc1cc(C(=O)c2cc3c(cc2C)OCO3)cc(OC)c1OC,-2,nt,nt,nt,nt,nt,nt,nt
CCCn1c(C(C)Nc2nc(-c3ccc(C)cc3)cs2)nc2cc(Cl)c(Cl)cc21 (centres undefined),11,nt,-1,-1,nt,-4,nt,nt
CCCN(CC(=O)Nc1ccccc1Br)CC(=O)Nc1ccc(F)c(F)c1F,-2,-2,-1,2,47,-4,nt,nt
CCCCCNC(=O)C(c1ccc(-c2ccccc2)cc1)n1c(=O)c(-c2cc3ccccc3[nH]2)nc2ccccc21 (centres undefined),25*,nt,nt,nt,nt,nt,37*,64*
Clc1nssc1=Nc1nncs1,27*,nt,0,3,nt,8,29*,3
CCOC(=O)C1=C(c2ccccc2)N=c2s/c(=C\c3ccc(O)cc3)c(=O)n2C1c1cccs1 (centres undefined),25*,20,-1,0,68,-5,31*,42*
O=C1c2ccccc2C(=O)N1Nc1ccccc1,0,6,-2,0,17,3,nt,nt
CC(=O)NC(c1ccccc1)c1nc(-c2csc3ccccc23)cs1 (centres undefined),1,nt,nt,nt,nt,nt,nt,nt
COCCCN1C(=O)C(CC(=O)NC2CC2)CC(C(=O)N(C(C)C)C(C)C)=C1C (centres undefined),-6,nt,nt,nt,nt,nt,nt,nt
COc1ccc([N+](=O)[O-])c(S(=O)(=O)c2ccc(Cl)cc2)n1,21*,nt,-9,-5,24,-3,48*,-11
C=C(CN(C)C)C(=O)c1ccc(C)cc1C,33*,nt,nt,nt,nt,11,94*,30*
Cc1cc(N2CCOCC2)ccc1/C=C\[N+](=O)[O-],51*,14,-5,28,62,7,55*,4
COc1ccc(CNC(=O)C2(C)Cc3c(-c4ccc(N(C)C)cc4)ccnc3O2)cc1OC (centres undefined),-8,nt,nt,nt,nt,nt,nt,nt
CCc1nc(N)nc(N)c1-c1ccc(Cl)c([N+](=O)[O-])c1,4,nt,nt,nt,nt,7,nt,nt
NNC(=O)c1sc2cc(C(F)(F)F)cnc2c1-c1cccnc1,2,-1,0,1,9,-7,nt,nt
COc1ccccc1N1C(=O)C2C(C(=O)c3ccccc3)=NN(c3ccc(Br)cc3)C2C1=O (centres undefined),25*,nt,1,1,-4,nt,81*,83*
